Bioassay records: PubChem, The Scripps Research Institute Molecular Screening Center
CHO parental Ca: counter-screen: ATP calcium response change in parental CHO cells; parental CHO-K1, ATP-induced calcium, Fluo-8 fluorescence; inhibition, % at 5.6 µM; 330,000 tested, 0.63% active; AID 463079;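 active means inhibition above that plate's mean sample inhibition plus 3 SD, cut at about 26% in these data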;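 further: 0% = ATP-challenged DMSO wells and 100% = DMSO wells without ATP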
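Test system: parental CHO cells; detection: calcium-sensitive Fluo-8 fluorescence; evaluation: percent inhibition of calcium signal; also added: ATP as calcium-mobilizing challenge; repeats: one well per compound; control set: ATP-challenged DMSO wells low, unchallenged DMSO wells high; compound: single nominal dose of 5.6 µM per compound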
GalR3 antagonist: human GalR3 antagonism | HEK293 GalR3-CNG cAMP membrane potential fluorescence; galR3 body fused to GalR1 C-terminus | inhibition, % at 3 µM | 360,000 tested, 0.44% active;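 active means inhibition above the screen-wide average plus 3 SD, cut at about 13% in these data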;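 further: forskolin and galanin both at EC90 stimulate the cells; cAMP rise reported by CNG channel membrane potential dye signal; 0% = forskolin plus galanin with DMSO and 100% = forskolin alone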
Target sequence (O60755 1-299 limits assumed): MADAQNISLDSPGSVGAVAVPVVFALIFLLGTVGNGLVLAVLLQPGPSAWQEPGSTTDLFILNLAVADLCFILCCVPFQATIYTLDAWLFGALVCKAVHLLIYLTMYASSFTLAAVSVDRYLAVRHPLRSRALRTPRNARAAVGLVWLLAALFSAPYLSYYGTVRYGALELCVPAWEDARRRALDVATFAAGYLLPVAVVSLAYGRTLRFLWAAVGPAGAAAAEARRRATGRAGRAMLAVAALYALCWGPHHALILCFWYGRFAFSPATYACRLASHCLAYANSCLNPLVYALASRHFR
OX1R antag-1: antagonists of human orexin 1 receptor (OX1R). O43613. OX1R-expressing cells, FRET antagonist read-out. inhibition, % at 6.6 µM. 330,000 tested, 1.8% active. AID 485270; in the data active means inhibition mostly above about 38%, no sharp cut-off; inactive means mostly below about 40%;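 further: 0% = agonist challenge alone and 100% = reference antagonist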
GPR7 antag: human neuropeptides B/W receptor 1 antagonism. P48145. GPR7-expressing cells, fluorescence antagonist assay. inhibition, % at 4.4 µM. 290,000 tested, 1.1% active; in the data active means inhibition above about 16%, passing the limit was not always enough;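 further: cells stimulated with the agonist NPW; 0% = agonist with vehicle and 100% = vehicle without agonist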
Target sequence (P48145 whole entry, looked up): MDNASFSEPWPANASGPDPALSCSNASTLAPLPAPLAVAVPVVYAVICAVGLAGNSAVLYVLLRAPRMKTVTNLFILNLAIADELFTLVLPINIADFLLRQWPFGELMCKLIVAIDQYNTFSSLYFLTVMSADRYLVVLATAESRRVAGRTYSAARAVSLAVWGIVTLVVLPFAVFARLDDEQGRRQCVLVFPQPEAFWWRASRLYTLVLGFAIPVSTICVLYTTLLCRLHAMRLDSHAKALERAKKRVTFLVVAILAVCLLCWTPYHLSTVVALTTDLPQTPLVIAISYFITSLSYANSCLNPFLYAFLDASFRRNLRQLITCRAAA
OX1R antag-2: human HCRTR1 antagonism; O43613; CHO/OX1R cells, Fluo-8 calcium fluorescence, orexin A; inhibition, % at 5 µM; 330,000 tested, 0.43% active; AID 434989;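 active means inhibition above its plate's threshold, mean inhibition of all tested compounds on the plate plus 3 SD, cut at about 37% in these data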;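 further: 0% = orexin A challenge wells and 100% = SB-334867-A antagonist wells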
Starred values were filed as active, the others as inactive; . = not tested or not shown. Hits are enriched below; roughly 3.1% of the tested compounds scored in any of these assays.

SMILES	CHO parental Ca	GalR3 antagonist	OX1R antag-1	GPR7 antag	OX1R antag-2
CCOc1ccccc1C(=O)Nc1ccc(NC(=O)c2ccccc2)cc1	-11.2	-11.2	15.9	-8.0	-0.6
CN(Cc1ccc(C(F)(F)F)cc1)C(=O)C1CCC(=O)N(C2CC2)C1 (stereo not drawn)	.	0.0	.	-2.7	.
COc1cc(C(=O)Nc2c(C)cc(C)cc2C)c(Br)c(OC)c1OC	-23.5	-0.6	7.6	-16.8	-20.0
COc1ccccc1NS(=O)(=O)c1cccc(NC(=O)Nc2ccccc2)c1	23.2	-10.5	23.2	-9.8	44.1*
Cc1ccccc1OCC(=O)N1N=C(C(F)(F)F)CC1(O)C(C)(C)C (stereo not drawn)	33.0*	-4.3	23.2	-12.1	17.3
CCN(CC)c1ccc(-c2c(C#N)c(N)nc(OC)c2C#N)cc1	36.0*	3.2	17.4	-7.8	5.0
COCCN(CCOC)S(=O)(=O)c1ccc(C(=O)NCCCN2CCOCC2)cc1	56.0*	-1.6	12.8	2.3	42.2
O=C(O)c1ccc(Cl)c(NC(=O)C2CCN(S(=O)(=O)c3cccs3)CC2)c1	.	-3.1	.	.	.
Nc1cc(C(=O)O)c(N)c2c1C(=O)c1ccccc1C2=O	-3.4	.	114.8*	-8.3	5.3
Cc1cc(C(C#N)c2ccc(Cl)cc2)c(Cl)cc1NC(=O)c1cc(I)cc(I)c1O (stereo not drawn)	47.0*	-1.2	62.1*	.	28.5
O=S(=O)(Nc1ccc(Br)cc1)c1cccc(NS(=O)(=O)c2cccs2)c1	.	-4.3	.	.	.
COc1cc(CNCCO)cc(Br)c1OCc1ccccc1Cl	4.8	-6.8	5.0	18.6	3.7
C#CCOCCOCCOCCNc1nc(N2CCN(C(=O)CCCCCCCCCCNC(=O)Cn3cc(CCCCCN)nn3)CC2)nc(N2CCN(C(=O)CCCCCCCCCCNC(=O)Cn3cc(C[C@@H](C)O)nn3)CC2)n1	41.5*	.	-18.6	.	12.9
CC(C)n1ncc2c(C(=O)N3CCN(S(=O)(=O)c4cccc(F)c4)CC3)cc(C3CC3)nc21	.	-5.5	.	.	.
CCOCCCn1c(SCC(=O)NC2CCCCC2)nc2ccccc2c1=O	.	-0.9	.	.	.
COc1ccc(C(=O)c2cc([N+](=O)[O-])ccc2N2CCN(C)CC2)cc1	-18.8	-8.2	22.9	34.4*	-1.6
Cc1nc2ccc(S(=O)(=O)Nc3cccc(-c4nc5cccnc5s4)c3C)cc2s1	31.8*	.	25.5	-1.6	-10.4
CC(C)Nc1oc(-c2cccc3ccccc23)nc1C#N	-7.9	-8.5	5.8	-1.5	-20.3
C=C(C)c1cc2c(ccc3ccc(=O)oc32)o1	-19.6	-2.5	74.8*	.	38.1
O=C(c1ccccc1)c1cc[n+]([O-])cc1	-2.6	-4.0	42.4*	-6.7	-14.3
O=C(NC1CC1)c1sc2cc([N+](=O)[O-])ccc2c1Cl	0.8	2.7	68.6*	-8.2	-4.3
C=CCCC1CN(Cc2ccc(OC)cc2)S(=O)(=O)c2c(Oc3ccc(C)cc3)cccc2O1 (stereo not drawn)	.	0.6	.	.	.
O=C(C(=O)N1CCN(C(=O)c2cccs2)CC1)c1cccc(C(F)(F)F)c1	.	-3.6	.	.	.
CCC(C)(C(=O)NC1CCCCC1)N(Cc1cccs1)C(=O)CC1NC(=O)NC1=O (stereo not drawn)	3.4	-6.1	0.8	-9.4	-9.1
CC(=O)/C(=N/Nc1cccc(Cl)c1)Sc1nnc(C(O)c2ccccc2)n1-c1ccccc1 (stereo not drawn)	-25.3	-2.3	6.8	26.5*	-30.4
SMILES	CHO parental Ca	GalR3 antagonist	OX1R antag-1	GPR7 antag	OX1R antag-2
C/C(=N\Nc1nc2ccccc2nc1C)c1ccccc1O	5.7	-6.5	64.1*	-8.9	-10.4
Cc1ccc(C)c(C(O)c2ncc(-c3ccc4ccccc4c3)[nH]2)c1 (stereo not drawn)	.	-6.7	.	.	.
Cc1ccc(NC(=O)NCCCN2CCOCC2)cc1	-5.9	5.5	16.4	-8.7	-8.7
CC(=O)N1CCc2cc(N=NC3=C(O)CC(C)(C)CC3=O)ccc21	2.7	-0.9	56.1*	-7.0	-5.0
O=C(OCC(=O)N1CCOCC1)c1cc2ccccc2oc1=O	-1.5	-2.5	46.2*	.	-10.8
CCN(Cc1ccccc1)C(=O)COc1cc(=O)n(CC)c2ccccc12	-11.8	-2.7	57.8*	-2.1	-10.6
Cc1cc(C(=O)Nc2ccc(N3CCCC3)c(Cl)c2)ccc1[N+](=O)[O-]	-2.4	-2.2	55.3*	-3.1	2.7
Cc1onc(-c2ccccc2)c1NC(=O)Nc1c(-c2ccccc2)noc1C	-23.7	-3.3	51.1*	11.2	-23.4
N#Cc1ccc(Nc2nc(-c3ccc(O)cc3O)cs2)cc1C(F)(F)F	2.5	.	53.0*	.	31.8
CCCCOc1ncnc2c1[nH]c1ccc(OCC)cc12	-5.6	-6.4	10.7	8.2	-7.4
Nc1ccccc1SC1CC(=O)N(c2ccc(Cl)c(Cl)c2)C1=O (stereo not drawn)	34.3*	-8.8	6.8	-6.4	24.1
N/C(=N\OC(=O)c1cccc(Cn2cc(C(F)(F)F)ccc2=O)c1)c1ccccc1	46.1*	-7.1	3.9	-17.3	48.0*
CSc1ccc(S(=O)(=O)NCC(=O)OCC(=O)NCCc2ccccc2)cc1[N+](=O)[O-]	-19.3	-1.9	36.8*	.	-21.6
COc1ccc(CNC(=O)c2c(N)[nH]c(C(=O)c3ccccc3)c2-c2ccc3ccccc3c2)cc1OC	.	-7.1	.	.	.
COc1cccc2[nH]c3c(N4CCCCC4)ncnc3c12	-13.1	96.4*	18.3	-3.8	-25.5
COCCNc1cc(N)c([N+](=O)[O-])cc1[N+](=O)[O-]	6.7	-6.5	56.5	-7.4	8.9
COc1ccccc1N(CC(=O)NCCSc1ccccn1)S(=O)(=O)c1ccccc1	-26.7	-5.4	51.1*	-11.4	-15.1
COc1ccccc1NS(=O)(=O)c1cccc(NC(=O)Nc2ccc(Cl)cc2)c1	81.9*	-5.0	51.8*	-4.8	50.9*
CCOC(=O)c1oc2cccc(O)c2c1C	-4.7	-5.8	39.3*	-5.9	-14.3
N#CC1=C2SCC(O)(c3ccccc3)N2C(=O)CC1c1ccccc1F (stereo not drawn)	-11.5	-6.0	1.0	-4.3	-29.3
COc1ccc(C(=O)N2CCN(c3ccc(C)cc3C)CC2)cc1OC	-14.4	1.7	21.6	-5.7	-2.0
O=C(Nc1cccc(C(F)(F)F)c1)C1CCN(S(=O)(=O)c2ccc(N3CCCC3=O)cc2)CC1	73.3*	-4.4	30.1	16.3	48.4*
N#Cc1c(-c2ccccc2)cc(-c2ccccc2)nc1SCCC(=O)O	7.8	-11.0	73.6*	-2.4	-16.4
Cc1ccc(NC(=O)c2ccc(CNS(=O)(=O)c3cccc(C(F)(F)F)c3)cc2)cc1	-5.2	0.3	15.5	-10.4	-20.2
